Published values from different studies.
Each line is one published result; the experiments were not run side by side.
CCR2: C-C chemokine receptor type 2 (CCR2, Homo sapiens, UniProt P41597)
ALK: ALK tyrosine kinase receptor (ALK, Homo sapiens, UniProt Q9UM73)
SCN5A: Sodium channel protein type 5 subunit alpha (SCN5A, Homo sapiens, UniProt Q14524)
SIRT6: NAD-dependent protein deacylase sirtuin-6 (SIRT6, Homo sapiens, UniProt Q8N6T7)
TEK: Angiopoietin-1 receptor (TEK, Homo sapiens, UniProt Q02763)
MAPK10: Mitogen-activated protein kinase 10 (MAPK10, Homo sapiens, UniProt P53779)
CTSB: Cathepsin B (CTSB, Homo sapiens, UniProt P07858)
CCR5: C-C chemokine receptor type 5 (CCR5, Homo sapiens, UniProt P51681)
FASN: Fatty acid synthase (FASN, Gallus gallus, UniProt P12276)
PTPRC: Receptor-type tyrosine-protein phosphatase C (PTPRC, Homo sapiens, UniProt P08575)

| Compound | target | test | setting | IC50 |
| --- | --- | --- | --- | --- |
| CN(Cc1ccc(NC(=O)C2=Cc3cc(-c4ccc(OCCCF)cc4)ccc3CCC2)cc1)C1CCOCC1 | CCR2 | ligand displacement, radioligand | cell membranes | 0.118 µM |
| Cc1cc(-c2cc(C#N)ccc2O[C@@H]2C[C@]2(CN)c2ccc(F)cc2F)n[nH]1 (racemic) | ALK | phosphorylation in cells, inhibitor, ELISA |  | 0.16 µM |
| Oc1ccc(-c2ccc3[nH]c4ncc(/C=C/c5cccc(F)c5)cc4c3c2)cc1 | ALK | enzyme activity, inhibitor, ELISA |  | > 10 µM |
| CCOc1ccc2c(-c3cc(C)nc(Nc4cc(OC)cc(C(F)(F)F)c4)n3)cnn2n1 | Dual specificity protein kinase CLK3 (CLK3, Homo sapiens, UniProt P49761) | enzyme activity, inhibitor |  | > 10 µM |
| O=C(NCCN1CCCC1)c1cc(-c2ccc(CN3CCOCC3)cc2)nc2ccc(F)cc12 | SCN5A | ion current, inhibitor, patch clamp |  | 16 µM |
| COc1cc2nccc(Oc3ccc(NC(=O)c4cc5c(n(-c6ccccc6)c4=O)CCCC5=O)nc3)c2cc1OC | Tyrosine-protein kinase Fyn (FYN, Homo sapiens, UniProt P06241) | enzyme activity in cells, inhibitor, ATP luminescence |  | > 0.1 µM |
| Cc1ccc(CONC(=O)c2ccc(C(N)=O)cc2)cc1 | SIRT6 | enzyme activity, inhibitor, fluorescence |  | 7.71 µM |
| COc1ccc(-c2ccc3[nH]c4ncc(-c5cccc([N+](=O)[O-])c5)cc4c3c2)cc1 | ALK | enzyme activity, inhibitor, ELISA |  | 9.3 µM |
| CNC(=O)c1cc2c(Oc3ccc(NC(=O)C4(C(=O)Nc5ccc(F)cc5)CC4)cc3)ccnc2cc1OC | TEK | enzyme activity, inhibitor, radiometric |  | 0.032 µM |
| Cc1ccc(C(=O)Nc2ccc(Oc3cc4cnn(C)c4cc3-c3cn[nH]c3)c(F)c2)c(=O)n1-c1ccc(F)cc1 | TEK | enzyme activity, inhibitor, radiometric |  | 0.004 µM |
| CSc1nc(C)c(-c2ccnc(N[C@H]3CC[C@H](NC(=O)C(C)(C)C)CC3)c2)[nH]1 | MAPK10 | enzyme activity, inhibitor, ELISA |  | 2.54 µM |
| COc1cccc(-c2cc(C)[nH]n2)c1 | ALK | enzyme activity, inhibitor, TR-FRET |  | 170 µM |
| COc1cc(/C=N/n2c(C)nc3ccc(C)cc3c2=O)ccc1OCc1ccccc1 | CTSB | enzyme activity, inhibitor |  | 67.5 µM |
| Cn1c[n+]([C@@H]2O[C@H](COP(=O)(O)OP(=O)([O-])OP(=O)(O)OC[C@H]3O[C@@H](n4cnc5c(=O)[nH]c(N)nc54)[C@H](O)[C@@H]3O)[C@@H](O)[C@H]2O)c2nc(N)[nH]c(=O)c21 | m7GpppX diphosphatase (DCPS, Homo sapiens, UniProt Q96C86) | enzyme activity, inhibitor, radiometric |  | ~0.03 µM |
| CN(Cc1ccc(NC(=O)C2=Cc3cc(-c4ccc(OCCCCCO)cc4)ccc3CCC2)cc1)C1CCOCC1 | CCR5 | ligand displacement, radioligand | cell membranes | 3.1 µM |
| O=C(Nc1ccn(Cc2ccc(O)cc2C(F)(F)F)n1)c1c(F)cccc1F | Transient receptor potential cation channel subfamily V member 4 (Trpv4, Rattus norvegicus, UniProt Q9ERZ8) | ion current |  | > 10 µM |
| Cc1cc(-c2ccccc2)n[nH]1 | ALK | enzyme activity, inhibitor, TR-FRET |  | > 300 µM |
| N#Cc1ccc(COC[C@H]2O[C@@H](n3c(NCc4ccc(Cl)c(Cl)c4)nc4c(N)ncnc43)[C@H](O)[C@@H]2O)cc1 | Heat shock cognate 71 kDa protein (HSPA8, Homo sapiens, UniProt P11142) | ligand displacement, FP |  | 0.39 µM |
| Nc1nonc1-n1cc(C(=O)N/N=C/c2ccc([N+](=O)[O-])cc2O)nn1 | SIRT6 | enzyme activity, inhibitor, fluorescence |  | 121 µM |
| CSc1nc(C)c(-c2ccnc(N[C@H]3CC[C@H](NC(=O)c4ccccc4)CC3)c2)[nH]1 | MAPK10 | enzyme activity, inhibitor, ELISA |  | 1.22 µM |
| CN(Cc1ccc(NC(=O)C2=Cc3cc(-c4ccc(OCCCCCF)cc4)ccc3CCC2)cc1)C1CCOCC1 | CCR2 | calcium signal, antagonist |  | 0.00076 µM |
| C=C(C)[C@H](CC=C(C)C)Cc1c(O)cc(OC)c(C(=O)/C=C/c2ccc(O)cc2O)c1O | FASN | enzyme activity, inhibitor, radiometric |  | 9.6 µM |
| N#Cc1ccccc1CONC(=O)c1ccc(C(N)=O)cc1 | SIRT6 | enzyme activity, inhibitor, fluorescence |  | 52.3 µM |
| Cc1cc(-c2cc(C#N)ccc2O[C@H]2C[C@H]2c2ccc(F)cc2F)n[nH]1 | ALK | phosphorylation in cells, inhibitor, ELISA |  | > 1 µM |
| Nc1nonc1-n1cc(C(=O)N/N=C/c2ccc(C(F)(F)F)cc2[N+](=O)[O-])nn1 | SIRT6 | enzyme activity, inhibitor, fluorescence |  | 6.2 µM |

| Compound | target | test | setting | IC50 |
| --- | --- | --- | --- | --- |
| Cc1cc(-c2ccncc2)n[nH]1 | ALK | enzyme activity, inhibitor, TR-FRET |  | 240 µM |
| C=CC(=O)N1CCN(C(=O)c2cc(Cc3n[nH]c(=O)c4ccccc34)ccc2F)CC1 | Poly [ADP-ribose] polymerase 2 (PARP2, Homo sapiens, UniProt Q9UGN5) | enzyme activity, inhibitor |  | 0.0317 µM |
| Cc1cnc(-c2ccc(-c3ccc(NC(=O)Nc4c(F)cc(F)cc4F)cc3F)c3c2C(=O)NC3)[nH]1 | TEK | enzyme activity, inhibitor |  | 0.0065 µM |
| NC(=O)c1ccc(C(=O)NOCc2ccccc2Cl)cc1 | SIRT6 | enzyme activity, inhibitor, fluorescence |  | 11.4 µM |
| COC[C@]1(c2ccc(F)cc2F)C[C@H]1Oc1ccc(C#N)cc1-c1cc(C)[nH]n1 (racemic) | ALK | enzyme activity, inhibitor, TR-FRET |  | 0.043 µM |
| COc1cc(NCC(=O)Nn2c(C)nc3ccc(Cl)cc3c2=O)cc(OC)c1OC | CTSB | enzyme activity, inhibitor |  | 70.5 µM |
| C=CC(=O)Nc1ccc(N2CCC[C@@H](Nc3ncc(Cl)c(-c4c[nH]c5ccccc45)n3)C2)cc1C | Cyclin-dependent kinase 2, with cyclin A (CDK2, Homo sapiens, UniProt P24941) | enzyme activity, inhibitor, FRET |  | 1.1 µM |
| CCS(=O)(=O)Nc1ccc(C(=O)NC2CC3CCC2C3)cc1 (stereo not shown) | Pantothenate kinase 1 (Homo sapiens, UniProt Q8TE04) | enzyme activity, inhibitor, ATP luminescence |  | 0.27 µM |
| NC(=O)c1ccc(C(=O)NOCc2ccc(C(=O)c3ccccc3)cc2)cc1 | SIRT6 | enzyme activity, inhibitor, fluorescence |  | 2.8 µM |
| CN[C@H]1CC[C@@H](c2ccc(Cl)c(Cl)c2)c2ccccc21 | PTPRC | enzyme activity, inhibitor, fluorescence |  | 80 µM |
| COc1ccc2c(Oc3ccc4c(C(=O)Nc5ccccc5N)cccc4c3)ccnc2c1 | Vascular endothelial growth factor receptor 3 (FLT4, Homo sapiens, UniProt P35916) | enzyme activity, inhibitor |  | 0.009 µM |
| c1ccc(-c2ccc(-c3cnc4[nH]c5ccccc5c4c3)cc2)cc1 | ALK | enzyme activity, inhibitor, ELISA |  | > 10 µM |
| CCn1c(-c2nc3ccc(C(=O)N4CCCC(N)C4)cc3n2C)cc2ccccc21 (stereo not shown) | SCN5A | ion current, inhibitor |  | 31.6 µM |
| O=C(NO)c1ccc(C(=O)NOCc2ccc(C(F)(F)F)cc2)cc1 | SIRT6 | enzyme activity, inhibitor, fluorescence |  | 8.34 µM |
| CN(Cc1ccc(NC(=O)C2=Cc3cc(-c4ccc(OCCCO)cc4)ccc3CCC2)cc1)C1CCOCC1 | CCR5 | ligand displacement, radioligand | cell membranes | 0.97 µM |
| O=C(O)CC(=O)C(=O)O | LDHA (Oryctolagus cuniculus, UniProt P13491) | enzyme activity, inhibitor |  | 3320 µM |
| O=C1c2ccccc2-c2cccc3cccc1c23 | PTPRC | enzyme activity, inhibitor, fluorescence |  | > 150 µM |
| Cc1cc(-c2cccc(OC(F)(F)F)c2)[nH]n1 | ALK | enzyme activity, inhibitor, TR-FRET |  | 95 µM |
| NC(=O)c1ccc(C(=O)NOCc2ccc(Sc3ccccc3Cl)c(C(F)(F)F)c2)cc1 | SIRT6 | enzyme activity, inhibitor, fluorescence |  | 3.82 µM |
| Cc1nc2ccc(Cl)cc2c(=O)n1NC1=NC(=O)CS1 | CTSB | enzyme activity, inhibitor |  | 74.5 µM |
| NC(=O)c1ccc(C(=O)NOCc2ccc(Sc3cc(Cl)cc(Cl)c3)c(C(F)(F)F)c2)cc1 | SIRT6 | enzyme activity, inhibitor, fluorescence |  | 1.24 µM |
| C=C(C)C(CC=C(C)C)Cc1c(O)cc(OC)c2c1O[C@H](c1ccc(O)cc1O)CC2=O (single isomer, unassigned; (-)) | FASN | enzyme activity, inhibitor, radiometric |  | 10.3 µM |
| COc1ccc(CONC(=O)c2ccc(C(N)=O)cc2)cc1 | SIRT6 | enzyme activity, inhibitor, fluorescence |  | 7.49 µM |
| CC(C)C[C@H](NC(=O)[C@H]1O[C@@H]1C(=O)O)C(=O)NCCCCN=C(N)N | CTSB | enzyme activity, inhibitor |  | 0.00315 µM |
